The source made the active and inactive calls. No cut-off for these calls is given here.
Assays:
HT-29 [1] = assay: Anti-necroptotic activity in human HT-29 cells assessed as inhibition of TNFalpha/SM-164/Z-VAD-fmk (TSZ)-induced necroptosis by measuring cell viability at 10 uM preincubated for 30 mins followed by TSZ stimulation and measured after 16 hrs by celltiter-glo luminescent cell viability assay relative to control; assay type: functional; conditions: time 16.5 hrs
Summary of the method: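 HT-29 cells in DMEM with 10% FBS, 37 °C, 5% CO2. Compound pretreatment 30 min, then TNF-α 20 ng/mL, Smac mimetic and z-VAD-fmk 20 μM for 16 h. Viability by CellTiter-Glo luminescence, normalised to untreated control cells.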

HT-29 [2] = assay: Anti-necroptotic activity in human HT-29 cells assessed as inhibition of TNFalpha/SM-164/Z-VAD-fmk (TSZ)-induced necroptosis by measuring increase in cell viability at 10 uM measured after 12 hrs by celltiter-glo luminescent cell viability assay; assay type: functional, cell-based
Summary of the method: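 HT-29 cells in DMEM with 10% FBS at 37 °C, 5% CO2. Test agents at 10 μM, then TSZ stimulation for 12 h. Viability read by CellTiter-Glo luminescence.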

HT-29 [3] = assay: Anti-necroptotic activity in human HT-29 cells assessed as inhibition of TNFalpha/SM-164/Z-VAD-fmk (TSZ)-induced necroptosis by measuring increase in cell viability measured after 12 hrs by celltiter-glo luminescent cell viability assay; assay type: functional, cell-based; conditions: for EC50: HT-29, 12 h
Summary of the method: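 HT-29 cells pretreated with test agent across a concentration range, then TNF-α (20 ng/mL), Smac mimetic (10 nM) and z-VAD-fmk (20 μM) for 12–16 h. CellTiter-Glo viability. EC50 ± SD from at least three independent experiments.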

L929 = assay: Anti-necroptotic activity in mouse L929 cells assessed as inhibition of TNFalpha/Z-VAD-fmk (TZ)-induced necroptosis by measuring increase in cell viability measured after 12 hrs by celltiter-glo luminescent cell viability assay; assay type: functional, cell-based; conditions: L929, 12 h
Summary of the method: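 Mouse L929 fibroblasts pretreated with test agent, then mouse TNF-α (20 ng/mL) plus z-VAD-fmk (20 μM). Incubation stated as 4 h in table footnote and 12 h in figure legend. CellTiter-Glo viability. EC50 ± SD from at least three independent repeats.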

HT-29 [4] = assay: Anti-necroptotic activity in human HT-29 cells assessed as inhibition of TNFalpha/SM-164/Z-VAD-fmk (TSZ)-induced necroptosis by measuring reduction in cell swelling at 5 uM preincubated for 30 mins followed by TSZ stimulation and measured after 12 hrs by phase contrast microscopic analysis; assay type: functional, cell-based; conditions: time 12.5 hrs
Summary of the method: (§1)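 HT-29 cells pretreated with DMSO or compound, then stimulated with TNF-α, Smac mimetic and z-VAD-fmk for 12 h. Necrotic morphology (swelling, membrane rupture) viewed by phase contrast microscopy at 200×.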

HT-29 [5] = assay: Anti-necroptotic activity in human HT-29 cells assessed as inhibition of TNFalpha/SM-164/Z-VAD-fmk (TSZ)-induced necroptosis by measuring reduction in plasma membrane rupture at 5 uM preincubated for 30 mins followed by TSZ stimulation and measured after 12 hrs by phase contrast microscopic analysis; assay type: functional, cell-based; conditions: time 12.5 hrs; summary of the method: as §1
HT-29 [6] = assay: Anti-necroptotic activity in human HT-29 cells assessed as inhibition of TNFalpha/cycloheximide/Z-VAD-fmk (TCZ)-induced necroptosis by measuring increase in cell viability measured after 16 hrs by celltiter-glo luminescent cell viability assay; assay type: functional, cell-based
HT-29 [7] = assay: Cytotoxicity against human HT-29 cells assessed as reduction in cell viability at 10 uM by MTT assay; assay type: cell-based; conditions: ht-29, 10 µM
HT-29 [8] = assay: Protection against TNFalpha/SM-164 (TS)-induced apoptosis in human HT-29 cells assessed as increase in cell viability at 0.08 to 10 uM measured after 20 hrs by celltiter-glo luminescent cell viability assay; assay type: functional, cell-based; conditions: dose 0.08-10 µM
Summary of the method: (§2)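 HT-29 apoptosis induced by TNF-α 20 ng/mL plus Smac mimetic (20 h), or by TNF-α plus cycloheximide (24 h), with graded compound concentrations. Viability read by CellTiter-Glo luminescence; means ± S.D. of three independent experiments.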

HT-29 [9] = assay: Protection against TNFalpha/cycloheximide (TC)-induced apoptosis in human HT-29 cells assessed as increase in cell viability at 0.08 to 10 uM measured after 24 hrs by celltiter-glo luminescent cell viability assay; assay type: functional, cell-based; conditions: dose 0.08-10 µM; summary of the method: as §2
Rattus norvegicus = assay: Neuroprotective activity in middle cerebral artery occlusion-induced Sprague-Dawley rat model of ischemia-reperfusion injury assessed as reduction in cerebral infarct volume at 1 mg/kg by TTC staining based microscopic analysis relative to control; assay type: functional; parameters: scale not given: the % may be the effect or the level left

SMILES | EC50 (HT-29 [3]) [nM] | EC50 (L929) [nM] | other results
Cc1ccc(Nc2nccc(N(C)c3ccc4c(C)n(C)nc4c3)n2)cc1S(N)(=O)=O [PAZOPANIB] | – | – | Activity (HT-29 [1]): >80%
COC(=O)[C@@]12OC[C@]34[C@H]([C@@H](O)[C@@H]1O)[C@@]1(C)CC(=O)C(O)=C(C)[C@@H]1C[C@H]3OC(=O)[C@H](OC(=O)C=C(C)C)[C@@H]24 | – | – | inhibition (HT-29 [2]): inactive
CC1(C)CC[C@]2(C(=O)NCc3ccccc3)CC[C@]3(C)[C@H](C(=O)C=C4[C@@]5(C)C=C(C#N)C(=O)C(C)(C)[C@@H]5CC[C@]43C)[C@@H]2C1 | 1630 | 1030 | –
CC1(C)CC[C@]2(C(=O)n3cnc(-c4ccccn4)c3)CC[C@]3(C)[C@H](C(=O)C=C4[C@@]5(C)C=C(C#N)C(=O)C(C)(C)[C@@H]5CC[C@]43C)[C@@H]2C1 | 290 | 610 | –
CC1(C)CC[C@]2(C(=O)O)CC[C@]3(C)[C@H](C(=O)C=C4[C@@]5(C)C=C(C#N)C(=O)C(C)(C)[C@@H]5CC[C@]43C)[C@@H]2C1 [BARDOXOLONE] | 1300 | > 10000 | Activity (HT-29 [1]): >100%; Activity (HT-29 [4]): Active; Activity (HT-29 [5]): Active; inhibition (HT-29 [3]): Dose-dependent effect; inhibition (HT-29 [6]): Dose-dependent effect; Activity (HT-29 [7]): Toxic; Activity (HT-29 [8]): inactive; Activity (HT-29 [9]): inactive
CC1(C)CC[C@]2(NC(=O)C(C)(F)F)CC[C@]3(C)[C@H](C(=O)C=C4[C@@]5(C)C=C(C#N)C(=O)C(C)(C)[C@@H]5CC[C@]43C)[C@@H]2C1 [OMAVELOXOLONE] | 1410 | 5250 | –
CC1(C)CC[C@]2(C(=O)O)[C@H](O)C[C@]3(C)C(=CC[C@@H]4[C@@]5(C)CC[C@H](O)C(C)(C)[C@@H]5CC[C@]43C)[C@@H]2C1 | > 10000 | – | –
COCCOC(=O)C1=C(C)NC(C)=C(C(=O)OC(C)C)C1c1cccc([N+](=O)[O-])c1 (stereo not drawn) [NIMODIPINE] | – | – | Activity (Rattus norvegicus): 26.8%
CC1(C)CC[C@]2(C(=O)NC3CCCCC3)CC[C@]3(C)[C@H](C(=O)C=C4[C@@]5(C)C=C(C#N)C(=O)C(C)(C)[C@@H]5CC[C@]43C)[C@@H]2C1 | 1300 | > 10000 | –
COC(=O)/C=C/C(=O)OC | – | – | inhibition (HT-29 [2]): inactive
COC(=O)[C@]12CCC(C)(C)C[C@H]1[C@H]1C(=O)C=C3[C@@]4(C)C=C(C#N)C(=O)C(C)(C)[C@@H]4CC[C@@]3(C)[C@]1(C)CC2 [BARDOXOLONE METHYL] | 4340 | > 10000 | –
CC1(C)CC[C@]2(C(=O)n3ccnc3)CC[C@]3(C)[C@H](C(=O)C=C4[C@@]5(C)C=C(C#N)C(=O)C(C)(C)[C@@H]5CC[C@]43C)[C@@H]2C1 | 2100 | 1460 | –
CC1(C)CC[C@]2(C(=O)NCCNC(=O)OC(C)(C)C)CC[C@]3(C)[C@H](C(=O)C=C4[C@@]5(C)C=C(C#N)C(=O)C(C)(C)[C@@H]5CC[C@]43C)[C@@H]2C1 | 2810 | 1480 | –
CC1(C)CC[C@]2(C(=O)O)CC[C@]3(C)C(=CC[C@@H]4[C@@]5(C)CC[C@H](O)C(C)(C)[C@@H]5CC[C@]43C)[C@@H]2C1 [OLEANOLIC_ACID] | > 10000 | – | –
CC1(C)CC[C@]2(C(=O)N[C@@H]3CCCc4ccccc43)CC[C@]3(C)[C@H](C(=O)C=C4[C@@]5(C)C=C(C#N)C(=O)C(C)(C)[C@@H]5CC[C@]43C)[C@@H]2C1 | 1910 | 820 | –
CC(C)c1cc(C(=O)N2Cc3ccc(CN4CCN(C)CC4)cc3C2)c(O)cc1O | – | – | inhibition (HT-29 [2]): Active
CC1(C)CC[C@]2(C(=O)N[C@H]3CCCc4ccccc43)CC[C@]3(C)[C@H](C(=O)C=C4[C@@]5(C)C=C(C#N)C(=O)C(C)(C)[C@@H]5CC[C@]43C)[C@@H]2C1 | 1810 | 620 | –
C=CCNC1=C2C[C@@H](C)C[C@H](OC)[C@H](O)[C@@H](C)/C=C(\C)[C@H](OC(N)=O)[C@@H](OC)/C=C\C=C(/C)C(=O)NC(=CC1=O)C2=O | – | – | inhibition (HT-29 [2]): Active
CCNC(=O)[C@]12CCC(C)(C)C[C@H]1[C@H]1C(=O)C=C3[C@@]4(C)C=C(C#N)C(=O)C(C)(C)[C@@H]4CC[C@@]3(C)[C@]1(C)CC2 | 1380 | 4150 | –
